About 1,700 (0.47%) of roughly 360,000 compounds were called active. Many of the other results were omitted from the sample, so actives are more common in it than they were. A number with no mark means an inactive call.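 The calls were made as follows: active = inhibition above its plate's cutoff, the mean of tested wells on that plate plus 3 SD (cut at about 29% in these data); inactive = the rest.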

The target of this test is Melanocortin receptor 4 (Homo sapiens) (UniProt P32245). Nature of the test: MC4R antagonists of cAMP signaling, primary screen, cell-based, TR-FRET, antagonist arm of biased-ligand search (AID 540295).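 Also: 0% = Melanotan II alone and 100% = Melanotan II plus saturating MCL0020.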 Particulars: MC4R-expressing cells, MTII-stimulated cAMP, LANCE TR-FRET; at 6.5 µM; hits give high values. The method, boiled down: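 System – human MC4R-expressing U2OS cells · Also added – Melanotan II · Dosing – one concentration, 6.5 µM nominal · Timing – 30-min compound, 1-h challenge, 1-h detection, room temperature · Measured by – Eu-cAMP/anti-cAMP TR-FRET, emission 671 nm · Replicates – singlicate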
Chain of Melanocortin receptor 4 (Homo sapiens) (P32245 whole entry, looked up): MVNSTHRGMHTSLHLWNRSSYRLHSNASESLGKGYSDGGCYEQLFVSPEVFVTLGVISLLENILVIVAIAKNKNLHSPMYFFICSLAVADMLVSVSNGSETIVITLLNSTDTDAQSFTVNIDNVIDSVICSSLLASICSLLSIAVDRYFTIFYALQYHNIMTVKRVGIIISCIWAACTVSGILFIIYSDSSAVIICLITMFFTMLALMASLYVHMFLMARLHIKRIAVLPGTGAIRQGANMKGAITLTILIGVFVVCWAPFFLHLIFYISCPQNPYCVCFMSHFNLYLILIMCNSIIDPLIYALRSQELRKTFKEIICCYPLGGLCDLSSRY
For orientation: TR-FRET usually uses a lanthanide donor and a delayed reading to cut background.
For orientation: inhibition means the change of the read-out against control, counted positive when it falls. Take `Cn1ccc(=NC=C(C#N)C#N)c2ccccc21`: the inhibition was 27.8%.
Then `CCOCc1nnc(NC(=O)CCS(=O)(=O)Cc2ccccc2)s1`, with 4.21%; and `COCCCNC(=O)/C(C#N)=C/c1c(N2CCCCCC2)nc2ccccn2c1=O`, with 31% (active).
For `CC1(C(=O)N/N=C/c2cc3c(cc2Br)OCO3)CC1(Br)Br` (stereo not given) the value was 19.5%; for `C[C@H]([C@@H](O)[C@@H](O)[C@@H](C)C(C)(C)C)[C@H]1CC[C@H]2C3CC[C@H]4C[C@H](OS(=O)(=O)O)[C@@H](OS(=O)(=O)O)C[C@]4(C)[C@H]3CC[C@]12C` (stereo not given in full), 9.52%.
For `O=C(CSc1nc2ccccc2c(=O)[nH]1)Nc1nc(-c2ccc(Br)cc2)cs1` the value was 10%; for `CN(CC(=O)NC1CCCC1)S(=O)(=O)c1cnc[nH]1`, -1.7%.
For the compound `Cc1csc(CN(C)C(=O)CC2C(=O)NCCN2CC(C)(C)C)n1` (stereo not given), the inhibition is 4.33%.
For `Cc1ccc(C)c(S(=O)(=O)N2CCN(CC(=O)Nc3ccc([N+](=O)[O-])cc3)CC2)c1` the value was 34.2% (active); for `Cc1cccc(-c2nc3c(c(SCC(=O)N4CCOCC4)n2)CCCC3)c1`, 3.91%.
For `N#Cc1ccc(OCC(=O)Nc2nc(-c3ccccn3)cs2)cc1` the value was -1.39%; for `CCN(C(=O)CSc1ncnc2sccc12)c1c(N)n(Cc2ccccc2)c(=O)[nH]c1=O`, -1.83%; for `COc1ccc(-n2nc(C(=O)Nc3cc(OC)c(OC)c(OC)c3)c3ccccc3c2=O)c(OC)c1`, 31.6% (active).
Regarding `CC(=O)N(Cc1cccs1)C1CCOC(C)(C)C1` (stereo not given), the inhibition is -3.32%.
Regarding `COc1cccc(OC)c1C(=O)Nc1c(C(=O)N2CCN(c3ccccn3)CC2)oc2ccccc12`, the inhibition is 36.6% (active).
Regarding `CCc1ccc2oc(=O)cc(CN3CCCCC3C)c2c1` (stereo not given), the inhibition was 10.6%.
For `CC(=O)c1ccc(S(=O)(=O)Nc2ccc(-c3ccc4nncn4n3)cc2)cc1` the value was 4.19%; for `CC(=O)C1(C)N(O)C(C)(C)C(c2cccs2)=[N+]1[O-]` (stereo not given), -4.35%; for `CCc1nc2c(OCc3ccc(C(F)(F)F)cc3)cccn2c1N(C)C(=O)CC(C)C`, 6.64%.
Then `O=C(N/N=C\C1CC=CCC1)c1ccc(Br)o1` (stereo not given), with 6.38%; and `CCCCn1nc(C(=O)N2CCc3ccccc32)c2ccccc2c1=O`, with 9.32%; and `O=C(O)c1n[nH]nc1-c1ccccc1`, with 3.02%.
For `Cc1nnc(SCC(=O)N2CCOCC2)[nH]c1=O`, the inhibition is 2.07%.
Then `O=C(Nc1nnc(Cc2ccccc2)s1)c1cnccn1`, with 20.4%; and `O=C(NCCc1c[nH]c2ccccc12)c1cccc(Br)c1`, with 31.5% (active).

These data come from PubChem BioAssay AID540295 (The Scripps Research Institute Molecular Screening Center, 2011).
